Published values gathered from unrelated publications.
Protocols differ between the studies behind these lines.

The IC50 of `COc1cccc2c1C(=O)c1c(O)c3c(c(O)c1C2=O)C[C@@](O)(C(=O)CO)C[C@@H]3O[C@H]1C[C@H](N)[C@H](O)[C@H](C)O1` is reported as 2.5 µM (CHO-K1; cell growth or viability, MTT; 72 h).
`Nc1ccccc1-c1nc2cnccn2c1NC1CCCCC1` has an IC50 of 75 µM (Vero; cell growth or viability, MTT; 48 h).
For `COc1cc(/C=C/C(=O)/C=C(O)/C=C/c2ccnc3ccccc23)ccc1O`, the IC50 was 19.3 µM (CHO-K1; cell growth or viability, SRB; 72 h).
`Cc1ccc2nc(-c3ccc(Cl)cc3)n(Cc3ccccc3)c2c1` gave an IC50 of 4.83 µM (human Rhabdomyosarcoma cell; cell growth or viability, MTT).
`COc1ccccc1/C=C/CNCC(O)COc1ccc2[nH]c3ccccc3c2c1` (stereo not shown) gave an IC50 of 6.1 µM (NCI-H1299; cell growth or viability, CCK-8; 72 h).
For `COc1cc(/C=C/C(=O)/C=C(O)/C=C/c2cccc3cnccc23)ccc1O`, the IC50 was 7.6 µM (CHO-K1; cell growth or viability, MTT; 72 h).
`Clc1ccc(Cn2c(-c3ccc(Cl)cc3)nc3ccccc32)cc1` has an IC50 of 9.67 µM (human Rhabdomyosarcoma cell; cell growth or viability, MTT).
With `COc1cc(Nc2nccc(-c3cnn4nc(OC)ccc34)n2)cc(C(F)(F)F)c1` the IC50 was 0.75 µM (NCI-H1437; cell growth or viability, ATP luminescence).
The IC50 of `COc1ccc(-c2nc(C(=O)Nc3nnc(-c4cc5ccccc5n4C)s3)cc3c2[nH]c2ccccc23)cc1` is reported as 30.2 µM (HL-60; cell growth or viability, MTT; 72 h).
`Clc1ccc(-c2nc3ccccc3[nH]2)c(Cl)c1` has an IC50 of 35 µM (human Rhabdomyosarcoma cell; cell growth or viability, MTT; 48 h).
With `COc1ccccc1OCCNC[C@@H](O)COc1cccc2[nH]c3ccccc3c12` the IC50 was 41.5 µM (NCI-H1299; cell growth or viability, CCK-8).
The IC50 of `O=C(/C=C(O)/C=C/c1ccc[nH]1)/C=C/c1c[nH]c2ccccc12` is reported as 9.64 µM (CHO-K1; cell growth or viability, SRB; 72 h).
With `O=C(/C=C(/C=C/c1cccnc1)NCCO)/C=C/c1cccnc1` the IC50 was greater than 75 µM (CHO-K1; cell growth or viability, SRB; 72 h).
For `Cc1ncn2c(=O)n(C)nnc12`, the IC50 was 6 µM (D54; cell growth or viability, resazurin; 7 days).
The IC50 of `C[C@@H](Oc1cc(-c2cnn(C3CCNCC3)c2)cnc1N)c1c(Cl)ccc(F)c1Cl` is reported as 0.99 µM (Rh30; cell growth or viability; 72 h).
For `COc1cc(/C=C/C(=O)CC(=O)/C=C/c2ccc(O)c(OC)c2)ccc1O`, the IC50 was 21.3 µM (CHO-K1; cell growth or viability, MTT; 72 h).
With `CSc1ccc(-c2nc3ccc(C)cc3n2Cc2ccccc2)cc1` the IC50 was 31.7 µM (human Rhabdomyosarcoma cell; cell growth or viability, MTT).
`COCCNC(=C\C(=O)/C=C/c1cccnc1)/C=C/c1cccnc1` has an IC50 of 45.1 µM (CHO-K1; cell growth or viability, MTT; 72 h).
`Clc1ccccc1-c1nc2ccccc2[nH]1` gave an IC50 of 42.4 µM (human Rhabdomyosarcoma cell; cell growth or viability, MTT; 48 h).
`O=C(O)Cc1ccccc1Nc1c(Cl)cccc1Cl` has an IC50 of 54.7 µM (RAW264.7; NO release, inhibitor; LPS-stimulated).
`C(=C\c1c[nH]c2ccccc12)/c1cc(/C=C/c2cccs2)[nH]n1` gave an IC50 of 16.2 µM (CHO-K1; cell growth or viability, SRB; 72 h).
`CSc1ccc(-c2nc3ccccc3[nH]2)cc1` gave an IC50 of 21.6 µM (human Rhabdomyosarcoma cell; cell growth or viability, MTT; 48 h).
`O=C1C=C(/C=C/c2cccnc2)N(CCCO)C(c2cccnc2)C1` (stereo not shown) has an IC50 of greater than 75 µM (CHO-K1; cell growth or viability, MTT; 72 h).
`COc1ccccc1CNCC(O)COc1cccc2[nH]c3ccccc3c12` (stereo not shown) gave an IC50 of 14.8 µM (NCI-H1299; cell growth or viability, CCK-8; 72 h).
For `Clc1ccc(-c2nc3ccccc3n2Cc2ccccc2)cc1`, the IC50 was 31.7 µM (human Rhabdomyosarcoma cell; cell growth or viability, MTT).
